Results published in ChEMBL document CHEMBL3286203, “Reactive oxygen species (ROS) inducible DNA cross-linking agents and their effect on cancer cells and normal lymphocytes” (J Med Chem, 2014).
Activity calls are given as the source filed them. No cut-off for these calls is given here.

Tests used:
SF-295 = experiment: Cytotoxicity against human SF295 cells assessed as growth inhibition at 10 uM after 48 hrs by SRB assay; assay type: functional, cell-based
Method in brief: (§1)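 Single-dose screen run by the NCI Developmental Therapeutics Program (NCI-60). Cells were grown in RPMI 1640 with 5% fetal bovine serum and 2 mM L-glutamine. They were plated at 5000–40 000 cells/well, depending on doubling time. Each line was run in two plates and exposed to 10 μM drug for 48 h at 37 °C, 5% CO2, 100% humidity. Read-out was growth percent.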

NCI-H322M = experiment: Cytotoxicity against human NCI-H322M cells assessed as growth inhibition at 10 uM after 48 hrs by SRB assay; assay type: functional, cell-based; method in brief: as §1
UACC-62 = experiment: Cytotoxicity against human UACC62 cells assessed as growth inhibition at 10 uM after 48 hrs by SRB assay; assay type: functional, cell-based
Method in brief: (§2)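 NCI-60 DTP human tumour line screen. Cells grown in RPMI 1640 with 5% fetal bovine serum and 2 mM L-glutamine, plated at 5000–40 000 cells/well according to doubling time. Single dose of 10 μM for 48 h at 37 °C, 5% CO2, 95% air, 100% humidity, two plates per line. Read-out is growth percent.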

OVCAR-4 = experiment: Cytotoxicity against human OVCAR4 cells assessed as growth inhibition at 10 uM after 48 hrs by SRB assay; assay type: functional, cell-based; method in brief: as §1
SNB-75 = experiment: Cytotoxicity against human SNB75 cells assessed as growth inhibition at 10 uM after 48 hrs by SRB assay; assay type: functional, cell-based; method in brief: as §2
Malme-3M = experiment: Cytotoxicity against human MALME-3M cells assessed as growth inhibition at 10 uM after 48 hrs by SRB assay; assay type: functional, cell-based
Method in brief: (§3)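 NCI DTP 60-cell-line screen run at the NCI. Cells were grown in RPMI 1640 with 5% FBS and 2 mM L-glutamine. They were seeded at 5000–40 000 cells/well depending on doubling time and grown in two plates per line. Each was exposed to a single 10 μM dose for 48 h at 37 °C, 5% CO2, 95% air, 100% humidity. Read-out was percent growth.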

HOP-92 = experiment: Cytotoxicity against human HOP92 cells assessed as growth inhibition at 10 uM after 48 hrs by SRB assay; assay type: functional, cell-based; method in brief: as §3
SF-539 = experiment: Cytotoxicity against human SF539 cells assessed as growth inhibition at 10 uM after 48 hrs by SRB assay; assay type: functional, cell-based; method in brief: as §1
SF-268 = experiment: Cytotoxicity against human SF268 cells assessed as growth inhibition at 10 uM after 48 hrs by SRB assay; assay type: functional, cell-based; method in brief: as §1
MDA-MB-435 = experiment: Cytotoxicity against human MDA-MB-435 cells assessed as growth inhibition at 10 uM after 48 hrs by SRB assay; assay type: functional, cell-based; method in brief: as §1
HOP-62 = experiment: Cytotoxicity against human HOP62 cells assessed as growth inhibition at 10 uM after 48 hrs by SRB assay; assay type: functional, cell-based; method in brief: as §3
PC-3 = experiment: Cytotoxicity against human PC3 cells assessed as growth inhibition at 10 uM after 48 hrs by SRB assay; assay type: functional, cell-based; method in brief: as §1
HL-60(TB) = experiment: Cytotoxicity against human HL-60(TB) cells assessed as growth inhibition at 10 uM after 48 hrs by SRB assay; assay type: functional, cell-based; method in brief: as §3
RXF 393 = experiment: Cytotoxicity against human RXF393 cells assessed as growth inhibition at 10 uM after 48 hrs by SRB assay; assay type: functional, cell-based; method in brief: as §1
SK-MEL-5 = experiment: Cytotoxicity against human SK-MEL-5 cells assessed as growth inhibition at 10 uM after 48 hrs by SRB assay; assay type: functional, cell-based; method in brief: as §1
T47D = experiment: Cytotoxicity against human T47D cells assessed as growth inhibition at 10 uM after 48 hrs by SRB assay; assay type: functional, cell-based; method in brief: as §2
COLO 205 = experiment: Cytotoxicity against human COLO205 cells assessed as growth inhibition at 10 uM after 48 hrs by SRB assay; assay type: functional, cell-based; method in brief: as §3
CAKI-1 = experiment: Cytotoxicity against human Caki1 cells assessed as growth inhibition at 10 uM after 48 hrs by SRB assay; assay type: functional, cell-based; method in brief: as §3
UO-31 = experiment: Cytotoxicity against human UO31 cells assessed as growth inhibition at 10 uM after 48 hrs by SRB assay; assay type: functional, cell-based; method in brief: as §2
EKVX = experiment: Cytotoxicity against human EKVX cells assessed as growth inhibition at 10 uM after 48 hrs by SRB assay; assay type: functional, cell-based; method in brief: as §3
M14 = experiment: Cytotoxicity against human M14 cells assessed as growth inhibition at 10 uM after 48 hrs by SRB assay; assay type: functional, cell-based; method in brief: as §3
SK-OV-3 = experiment: Cytotoxicity against human SKOV3 cells assessed as growth inhibition at 10 uM after 48 hrs by SRB assay; assay type: functional, cell-based; method in brief: as §1
U-251 = experiment: Cytotoxicity against human U251 cells assessed as growth inhibition at 10 uM after 48 hrs by SRB assay; assay type: functional, cell-based; method in brief: as §2
A498 = experiment: Cytotoxicity against human A498 cells assessed as growth inhibition at 10 uM after 48 hrs by SRB assay; assay type: functional, cell-based; method in brief: as §3
LOX IMVI = experiment: Cytotoxicity against human LOXIMVI cells assessed as growth inhibition at 10 uM after 48 hrs by SRB assay; assay type: functional, cell-based; method in brief: as §3
IGROV-1 = experiment: Cytotoxicity against human IGROV1 cells assessed as growth inhibition at 10 uM after 48 hrs by SRB assay; assay type: functional, cell-based; method in brief: as §3
MDA-MB-468 = experiment: Cytotoxicity against human MDA-MB-468 cells assessed as growth inhibition at 10 uM after 48 hrs by SRB assay; assay type: functional, cell-based; method in brief: as §1
SK-MEL-2 = experiment: Cytotoxicity against human SK-MEL-2 cells assessed as growth inhibition at 10 uM after 48 hrs by SRB assay; assay type: functional, cell-based; method in brief: as §1
SK-MEL-28 = experiment: Cytotoxicity against human SK-MEL-28 cells assessed as growth inhibition at 10 uM after 48 hrs by SRB assay; assay type: functional, cell-based; method in brief: as §1
MOLT-4 = experiment: Cytotoxicity against human MOLT4 cells assessed as growth inhibition at 10 uM after 48 hrs by SRB assay; assay type: functional, cell-based; method in brief: as §1
RPMI-8226 = experiment: Cytotoxicity against human RPMI8226 cells assessed as growth inhibition at 10 uM after 48 hrs by SRB assay; assay type: functional, cell-based; method in brief: as §1
BT-549 = experiment: Cytotoxicity against human BT549 cells assessed as growth inhibition at 10 uM after 48 hrs by SRB assay; assay type: functional, cell-based; method in brief: as §3
SNB-19 = experiment: Cytotoxicity against human SNB19 cells assessed as growth inhibition at 10 uM after 48 hrs by SRB assay; assay type: functional, cell-based; method in brief: as §2
786-0 = experiment: Cytotoxicity against human 786-0 cells assessed as growth inhibition at 10 uM after 48 hrs by SRB assay; assay type: functional, cell-based; method in brief: as §3
UACC-257 = experiment: Cytotoxicity against human UACC257 cells assessed as growth inhibition at 10 uM after 48 hrs by SRB assay; assay type: functional, cell-based; method in brief: as §2
[1] = Induction of [32P]-labeled 49-mer oligonucleotide duplex DNA 12 with GNC sequence at terminus (unknown origin) interstrand cross-linking at 1 mM after 16 hrs by PAGE
Method in brief: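 32P-labelled 12a (1.0 μM) annealed with 1.5 equiv of 12b in 10 mM potassium phosphate pH 7 / 100 mM NaCl (65 °C for 3 min, then slow cooling). Duplex incubated with compound (final 1 μM–5 mM), with or without H2O2, in NaCl and potassium phosphate pH 8 at room temperature for 16 h. Quenched in formamide; 20% denaturing PAGE.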

HCT-15 = experiment: Cytotoxicity against human HCT15 cells assessed as growth inhibition at 10 uM after 48 hrs by SRB assay; assay type: functional, cell-based; method in brief: as §3

| Compound | growth inhibition (GI) (SF-295) | growth inhibition (GI) (NCI-H322M) | growth inhibition (GI) (UACC-62) | growth inhibition (GI) (OVCAR-4) | growth inhibition (GI) (SNB-75) | growth inhibition (GI) (Malme-3M) | growth inhibition (GI) (HOP-92) | growth inhibition (GI) (SF-539) | growth inhibition (GI) (SF-268) | growth inhibition (GI) (MDA-MB-435) | growth inhibition (GI) (HOP-62) | growth inhibition (GI) (PC-3) | growth inhibition (GI) (HL-60(TB)) | growth inhibition (GI) (RXF 393) | growth inhibition (GI) (SK-MEL-5) | growth inhibition (GI) (T47D) | growth inhibition (GI) (COLO 205) | growth inhibition (GI) (CAKI-1) | growth inhibition (GI) (UO-31) | growth inhibition (GI) (EKVX) | further results |
| --- | --- | --- | --- | --- | --- | --- | --- | --- | --- | --- | --- | --- | --- | --- | --- | --- | --- | --- | --- | --- | --- |
| CC1(C)OB(c2ccc(COC(=O)N(CCCl)CCCl)cc2)OC1(C)C | inactive | inactive | inactive | inactive | inactive | inactive | inactive | inactive | inactive | inactive | inactive | inactive | inactive | inactive | inactive | inactive | inactive | inactive | inactive | inactive | growth inhibition (GI) (M14): inactive; growth inhibition (GI) (SK-OV-3): inactive; growth inhibition (GI) (U-251): inactive; growth inhibition (GI) (A498): inactive; growth inhibition (GI) (LOX IMVI): inactive; growth inhibition (GI) (IGROV-1): inactive; growth inhibition (GI) (MDA-MB-468): inactive; growth inhibition (GI) (SK-MEL-2): inactive; growth inhibition (GI) (SK-MEL-28): inactive; growth inhibition (GI) (MOLT-4): inactive; growth inhibition (GI) (RPMI-8226): inactive; growth inhibition (GI) (BT-549): inactive; growth inhibition (GI) (SNB-19): inactive; growth inhibition (GI) (786-0): inactive; growth inhibition (GI) (UACC-257): inactive; Activity [1]: inactive; growth inhibition (GI) (HCT-15): inactive |
| CC1(C)OB(c2ccc(N(CCCl)CCOS(C)(=O)=O)cc2)OC1(C)C | Active | Active | Active | Active | Active | Active | Active | Active | Active | Active | Active | Active | Active | Active | Active | Active | Active | Active | Active | Active | growth inhibition (GI) (M14): Active; growth inhibition (GI) (SK-OV-3): Active; growth inhibition (GI) (U-251): Active; growth inhibition (GI) (A498): Active; growth inhibition (GI) (LOX IMVI): Active; growth inhibition (GI) (IGROV-1): Active; growth inhibition (GI) (MDA-MB-468): Active; growth inhibition (GI) (SK-MEL-2): Active; growth inhibition (GI) (SK-MEL-28): Active; growth inhibition (GI) (MOLT-4): Active; growth inhibition (GI) (RPMI-8226): Active; growth inhibition (GI) (BT-549): Active; growth inhibition (GI) (SNB-19): Active; growth inhibition (GI) (786-0): Active; growth inhibition (GI) (UACC-257): Active; Activity [1]: inactive; growth inhibition (GI) (HCT-15): Active |
| CC1(C)OB(c2ccc(N(CCBr)CCBr)cc2)OC1(C)C | Active | Active | Active | Active | Active | Active | Active | Active | Active | Active | Active | Active | Active | Active | Active | Active | Active | Active | Active | Active | growth inhibition (GI) (M14): Active; growth inhibition (GI) (SK-OV-3): Active; growth inhibition (GI) (U-251): Active; growth inhibition (GI) (A498): Active; growth inhibition (GI) (LOX IMVI): Active; growth inhibition (GI) (IGROV-1): Active; growth inhibition (GI) (MDA-MB-468): Active; growth inhibition (GI) (SK-MEL-2): Active; growth inhibition (GI) (SK-MEL-28): Active; growth inhibition (GI) (MOLT-4): Active; growth inhibition (GI) (RPMI-8226): Active; growth inhibition (GI) (BT-549): Active; growth inhibition (GI) (SNB-19): Active; growth inhibition (GI) (786-0): Active; growth inhibition (GI) (UACC-257): Active; Activity [1]: inactive; growth inhibition (GI) (HCT-15): Active |
| CC1(C)OB(c2ccc(N(CCBr)CCOS(C)(=O)=O)cc2)OC1(C)C | Active | Active | Active | Active | Active | Active | Active | Active | Active | Active | Active | Active | Active | Active | Active | Active | Active | Active | Active | Active | growth inhibition (GI) (M14): Active; growth inhibition (GI) (SK-OV-3): Active; growth inhibition (GI) (U-251): Active; growth inhibition (GI) (A498): Active; growth inhibition (GI) (LOX IMVI): Active; growth inhibition (GI) (IGROV-1): Active; growth inhibition (GI) (MDA-MB-468): Active; growth inhibition (GI) (SK-MEL-2): Active; growth inhibition (GI) (SK-MEL-28): Active; growth inhibition (GI) (MOLT-4): Active; growth inhibition (GI) (RPMI-8226): Active; growth inhibition (GI) (BT-549): Active; growth inhibition (GI) (SNB-19): Active; growth inhibition (GI) (786-0): Active; growth inhibition (GI) (UACC-257): Active; Activity [1]: inactive; growth inhibition (GI) (HCT-15): Active |
